Results: paper PMC6972567 (Journal of Clinical Pharmacology, 2019)

What was measured:
[1] = Plasma pharmacokinetics of the CYP probe substrates and metabolites; assay type: in vivo, human; settings: for t1/2 / half-life: harmonic mean ± pseudo-SD; for AUC(0-inf): AUCinf; for AUC(0-t): AUCt
[2] = test system: CYP2C19; assay type: in vivo, human; settings: probe with upadacitinib 30 mg once daily relative to probe alone, all subjects
[3] = biological target: T1, CYP1A2 (Homo sapiens, UniProt P05177); assay type: in vivo; settings: probe with upadacitinib 30 mg once daily relative to probe alone, all subjects
T1 sequence (P05177 1-516): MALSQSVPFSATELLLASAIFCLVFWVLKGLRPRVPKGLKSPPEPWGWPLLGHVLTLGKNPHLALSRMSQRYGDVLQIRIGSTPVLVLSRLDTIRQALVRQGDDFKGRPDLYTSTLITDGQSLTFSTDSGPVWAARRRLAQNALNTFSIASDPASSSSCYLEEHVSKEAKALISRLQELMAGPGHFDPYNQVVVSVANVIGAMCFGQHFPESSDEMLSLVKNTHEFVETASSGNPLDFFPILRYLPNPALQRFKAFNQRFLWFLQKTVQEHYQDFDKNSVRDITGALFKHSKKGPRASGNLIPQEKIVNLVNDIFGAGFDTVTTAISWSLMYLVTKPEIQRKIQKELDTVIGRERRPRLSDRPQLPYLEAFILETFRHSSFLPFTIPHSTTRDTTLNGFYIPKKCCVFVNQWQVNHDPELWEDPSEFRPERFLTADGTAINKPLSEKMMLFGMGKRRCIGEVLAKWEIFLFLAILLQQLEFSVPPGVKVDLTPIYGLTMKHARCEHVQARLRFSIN
Summary of the method: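 Twenty subjects received single oral doses on two occasions: a caffeine 200 mg tablet with the other cocktail probes, after a 10-hour minimum fast and 4 hours before lunch. This was given first alone, then after a 5-day washout on day 12 of test compound 30 mg once daily (days 1‐15). Heparinised plasma was sampled predose through 24 h and at 36 h, with validated assay.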

[4] = test system: CYP2D6; assay type: in vivo, human; settings: probe with upadacitinib 30 mg once daily relative to probe alone, all subjects
[5] = test system: CYP3A; assay type: in vivo, human
[6] = Safety assessments in the cocktail study; assay type: in vivo, human
[7] = cited from earlier work
[8] = test system: CYP3A; settings: cited from earlier work
[9] = Period 1, CYP probes alone, median (range)
[10] = Period 1, CYP probes alone, n = 20, mean ± SD
[11] = Period 2, CYP probes + upadacitinib 30 mg once daily
[12] = Period 2, CYP probes + upadacitinib 30 mg once daily, median (range)
[13] = Period 2, CYP probes + upadacitinib 30 mg once daily, n = 20, mean ± SD
[14] = human, plasma, oral, t1/2, Period 2, CYP probes + upadacitinib 30 mg once daily
[15] = human, plasma, oral, Period 1, CYP probes alone, n = 20, mean ± SD
[16] = human, plasma, oral, Period 2, CYP probes + upadacitinib 30 mg once daily, n = 20, mean ± SD
[17] = multiple doses of upadacitinib 30 mg once daily
[18] = probe with upadacitinib 30 mg once daily relative to probe alone, all subjects

| SMILES | t1/2 ([1]; Period 1, CYP probes alone) [h] | Tmax [1, 9] | t1/2 [1, 11] [h] | Tmax [1, 12] | CL/F [1, 10] [L/h] | CL/F [1, 13] [L/h] | Tmax ([1]; human, plasma, oral) [h] | Cmax ([1]; human, plasma, po) [ng/mL] | AUC(0-inf) [1, 16] [ng·h/mL] | AUC(0-t) [1, 15] [ng·h/mL] | AUC(0-t) [1, 16] [ng·h/mL] | further results |
| --- | --- | --- | --- | --- | --- | --- | --- | --- | --- | --- | --- | --- |
| COc1ccc2nc([S+]([O-])Cc3ncc(CO)c(OC)c3C)[nH]c2c1 (centres unmarked) [5‐Hydroxy omeprazole, 5‐hydroxy‐omeprazole] | 1.36 ± 0.293 | 3.0 (2.0‐6.0) h | 1.37 ± 0.319 | 3.0 (2.0‐6.0) h |  |  |  |  |  |  |  | AUCinf [1, 10]: 1290 ± 364 ng·h/mL; AUCt [1, 10]: 1270 ± 359 ng·h/mL; Cmax ([1]; Period 1, CYP probes alone, single oral dose, plasma, healthy subjects n = 20, mean ± SD): 435 ± 155 ng/mL; AUCinf [1, 13]: 1180 ± 302 ng·h/mL; AUCt [1, 13]: 1160 ± 292 ng·h/mL; Cmax ([1]; Period 2, CYP probes + upadacitinib 30 mg once daily, plasma, n = 20, mean ± SD): 389 ± 116 ng/mL; AUCinf Central Value Ratio (90%CI) [2]: 0.92 (0.86‐0.99); AUCt Central Value Ratio (90%CI) [2]: 0.92 (0.85‐0.99) |
| Cn1c(=O)c2c(ncn2C)n(C)c1=O [Caffeine, caffeine] |  |  |  | 2.0 (1.0‐4.0) h | 6.53 ± 2.99 | 5.31 ± 2.26 | 2 | 4190 ± 826 |  |  |  | half-life ([1]; human, plasma, oral, t1/2, Period 1, CYP probes alone): 4.52 ± 1.5 h; half-life [1, 14]: 5.28 ± 1.5 h; AUCinf Central Value Ratio (90%CI) [3]: 1.22 (1.15‐1.29); AUCt Central Value Ratio (90%CI) [3]: 1.21 (1.15‐1.28); Cmax Central Value Ratio (90%CI) [3]: 1.13 (1.05‐1.22) |
| COc1ccc2c(c1)[C@]13CCCC[C@@H]1[C@H](C2)N(C)CC3 [Dextromethorphan, dextromethorphan] | 6.82 ± 4.68 |  | 7.26 ± 5.08 | 3.5 (2.0‐6.0) h | 4120 ± 5580 | 3390 ± 4560 | 3.5 | 7.77 ± 10.1 | 328 ± 552 | 250 ± 397 | 225 ± 347 | AUC(0-inf) [1, 15]: 403 ± 706 ng·h/mL; AUCinf Central Value Ratio (90%CI) [4]: 1.07 (0.95‐1.22); AUCt Central Value Ratio (90%CI) [4]: 1.10 (0.97‐1.25); Cmax Central Value Ratio (90%CI) [4]: 1.09 (0.98‐1.21) |
| Cc1ncc2n1-c1ccc(Cl)cc1C(c1ccccc1F)=NC2 [Midazolam, midazolam] | 4.65 ± 2.51 | 0.5 (0.5‐1.0) h | 4.08 ± 2.33 |  | 68.1 ± 29.2 | 90.2 ± 32.7 |  | 32.6 ± 14.1 | 64.6 ± 30.9 | 87.5 ± 44.5 | 63.2 ± 29.6 | decrease in AUCinf [5, 17]: 26%; decrease in Cmax [5, 17]: 26%; AUCinf Central Value Ratio (90%CI) [5, 18]: 0.74 (0.68‐0.80); AUCt Central Value Ratio (90%CI) [5, 18]: 0.74 (0.68‐0.80); Cmax Central Value Ratio (90%CI) [5, 18]: 0.74 (0.68‐0.80); decrease in exposure ([5]; upadacitinib 30 mg once daily): 26% |
| COc1ccc2[nH]c([S+]([O-])Cc3ncc(C)c(OC)c3C)nc2c1 (centres unmarked) [Omeprazole, omeprazole] |  |  |  | 3.0 (2.0‐6.0) h | 26.5 ± 20.5 | 34.9 ± 24.7 | 3 |  | 2080 ± 1860 | 2520 ± 2750 | 2000 ± 1820 | AUC(0-inf) [1, 15]: 2890 ± 2870 ng·h/mL; half-life [1, 14]: 1.14 ± 0.386 h; AUCinf Central Value Ratio (90%CI) [2]: 0.82 (0.72‐0.94); AUCt Central Value Ratio (90%CI) [2]: 0.87 (0.77‐0.99); Cmax Central Value Ratio (90%CI) [2]: 0.87 (0.72‐1.05) |
| CC(=O)C[C@@H](c1ccccc1)c1c(O)c2ccccc2oc1=O [S‐warfarin] |  | 2.0 (0.5‐4.0) h |  | 2.0 (0.5‐3.0) h |  |  |  |  |  |  |  | concentrations at the start of period 2 ([1]; carryover after 5-day washout): < 5 % of S‐warfarin Cmax |
| CC[C@@H]1CN(C(=O)NCC(F)(F)F)C[C@@H]1c1cnc2cnc3[nH]ccc3n12 [Upadacitinib] |  |  |  |  |  |  |  |  |  |  |  | effect of upadacitinib on CYP3A activity / probe exposure in vivo (in words) ([5]; upadacitinib 30 mg once daily, midazolam probe): limited effect; tolerability ([6]; CYP probe substrates alone or after multiple doses of upadacitinib 30 mg once daily, healthy subjects): well tolerated; adverse event assessed as possibly related to upadacitinib ([6]; one subject): mild oropharyngeal pain; administered dose recovered as unchanged upadacitinib in feces and urine [7]: more than 60%; metabolizing enzymes [7]: metabolized by cytochrome P450 (CYP) 3A and, to a lesser extent, by CYP2D6; accumulation in plasma ([7]; multiple once-daily dosing of the extended-release formulation): no accumulation; sensitivity as CYP3A substrate ([8]; concluded from ketoconazole and rifampin interaction): not a sensitive substrate for CYP3A; increase in upadacitinib AUC ([8]; with ketoconazole, a strong CYP3A inhibitor): 75% |
